{"source": "paper PMC9359741", "about": "(Clinical Cancer Research, 2022)", "tested_on": "patients with PDA, PD-1/PD-L1 IR advanced solid tumors or prOVCA", "assay": "Phase 2, ARRY-382 300 mg QD plus pembrolizumab 200 mg IV Q3W: adverse events", "assay_type": "in vivo, human", "details": "for Deaths: mostly disease progression", "summary_of_the_method": "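Open-label study at 12 US centres with three cohorts: pancreatic ductal adenocarcinoma after ≥1 prior systemic line; tumours progressing on anti-PD-1/PD-L1; ovarian, peritoneal or fallopian cancer progressing ≤6 months after ≥4 platinum cycles. Oral test compound 300 mg QD plus anti-PD-1 antibody 200 mg IV every 3 weeks. AEs, SAEs and labs graded by CTCAE v4.03 in all dosed patients; descriptive summary.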", "note": "Values joined by “and” are separate entries in the source; they are usually repeats but may differ in a detail not shown here. Equal values may be shown once."}
{"smiles": "Cc1cccc(Cn2nc(C3CC3)c3c(NC(=O)c4cnc5cc(OCCN6CCN(C)CC6)ccn45)cccc32)n1", "note": "[ARRY-382]", "values": [{"measurement": "ARRY-382-related SAEs", "setting": "PD-1/PD-L1 IR", "result": 15.8, "unit": "%"}, {"measurement": "ARRY-382-related fatigue", "setting": "PD-1/PD-L1 IR", "result": 47.4, "unit": "%"}, {"measurement": "ARRY-382-related grade ≥3 AEs", "setting": "PD-1/PD-L1 IR", "result": 57.9, "unit": "%"}, {"measurement": "ARRY-382-related increased CPK", "setting": "PD-1/PD-L1 IR", "result": 47.4, "unit": "%"}, {"measurement": "ARRY-382-related nausea", "setting": "PD-1/PD-L1 IR", "result": 42.1, "unit": "%"}, {"measurement": "Dose reduction or interruption of ARRY-382 due to AEs", "setting": "PD-1/PD-L1 IR", "result": "13 (68.4%) n (%)"}, {"measurement": "Patients with ≥1 dose reduction or interruption of ARRY-382", "setting": "PD-1/PD-L1 IR", "result": "15 (78.9%) n (%)"}, {"measurement": "Permanent discontinuations due to AEs", "setting": "PD-1/PD-L1 IR", "result": "1 (5.3%) n (%)"}, {"measurement": "ARRY-382-related AEs: ALT increased", "setting": "PD-1/PD-L1 IR, N = 19", "result": "2 (10.5) n (%)"}, {"measurement": "ARRY-382-related AEs: AST increased", "setting": "PD-1/PD-L1 IR, N = 19", "result": "6 (31.6) n (%)"}, {"measurement": "ARRY-382-related AEs: All AEs", "setting": "PD-1/PD-L1 IR, N = 19", "result": "17 (89.5%) n (%) and 17 (89.5) n (%)"}, {"measurement": "ARRY-382-related AEs: Amylase increased", "setting": "PD-1/PD-L1 IR, N = 19", "result": "4 (21.1) n (%)"}, {"measurement": "ARRY-382-related AEs: Blood CPK increased", "setting": "PD-1/PD-L1 IR, N = 19", "result": "9 (47.4) n (%)"}, {"measurement": "ARRY-382-related AEs: Decreased appetite", "setting": "PD-1/PD-L1 IR, N = 19", "result": "3 (15.8) n (%)"}, {"measurement": "ARRY-382-related AEs: Diarrhea", "setting": "PD-1/PD-L1 IR, N = 19", "result": "5 (26.3) n (%)"}, {"measurement": "ARRY-382-related AEs: Fatigue", "setting": "PD-1/PD-L1 IR, N = 19", "result": "9 (47.4) n (%)"}, {"measurement": "ARRY-382-related AEs: Nausea", "setting": "PD-1/PD-L1 IR, N = 19", "result": "8 (42.1) n (%)"}, {"measurement": "ARRY-382-related AEs: Vomiting", "setting": "PD-1/PD-L1 IR, N = 19", "result": "7 (36.8) n (%)"}, {"measurement": "Deaths", "setting": "PD-1/PD-L1 IR", "result": "10 (52.6%) n (%)"}, {"measurement": "ARRY-382-related SAEs", "setting": "PDA", "result": 11.1, "unit": "%"}, {"measurement": "ARRY-382-related fatigue", "setting": "PDA", "result": 33.3, "unit": "%"}, {"measurement": "ARRY-382-related grade ≥3 AEs", "setting": "PDA", "result": 25.9, "unit": "%"}, {"measurement": "ARRY-382-related increased AST", "setting": "PDA", "result": 18.5, "unit": "%"}, {"measurement": "ARRY-382-related increased CPK", "setting": "PDA", "result": 18.5, "unit": "%"}, {"measurement": "ARRY-382-related nausea", "setting": "PDA", "result": 18.5, "unit": "%"}, {"measurement": "Dose reduction or interruption of ARRY-382 due to AEs", "setting": "PDA", "result": "10 (37.0%) n (%)"}, {"measurement": "Patients with ≥1 dose reduction or interruption of ARRY-382", "setting": "PDA", "result": "16 (59.3%) n (%)"}, {"measurement": "Permanent discontinuations due to AEs", "setting": "PDA", "result": "4 (14.8%) n (%)"}, {"measurement": "ARRY-382-related AEs: ALT increased", "setting": "PDA, N = 27", "result": "4 (14.8) n (%)"}, {"measurement": "ARRY-382-related AEs: AST increased", "setting": "PDA, N = 27", "result": "5 (18.5) n (%)"}, {"measurement": "ARRY-382-related AEs: All AEs", "setting": "PDA, N = 27", "result": "17 (63.0%) n (%) and 17 (63.0) n (%)"}, {"measurement": "ARRY-382-related AEs: Amylase increased", "setting": "PDA, N = 27", "result": "2 (7.4) n (%)"}, {"measurement": "ARRY-382-related AEs: Blood CPK increased", "setting": "PDA, N = 27", "result": "5 (18.5) n (%)"}, {"measurement": "ARRY-382-related AEs: Decreased appetite", "setting": "PDA, N = 27", "result": "5 (18.5) n (%)"}, {"measurement": "ARRY-382-related AEs: Diarrhea", "setting": "PDA, N = 27", "result": "4 (14.8) n (%)"}, {"measurement": "ARRY-382-related AEs: Fatigue", "setting": "PDA, N = 27", "result": "9 (33.3) n (%)"}, {"measurement": "ARRY-382-related AEs: Nausea", "setting": "PDA, N = 27", "result": "5 (18.5) n (%)"}, {"measurement": "ARRY-382-related AEs: Vomiting", "setting": "PDA, N = 27", "result": "2 (7.4) n (%)"}, {"measurement": "Deaths", "setting": "PDA", "result": "20 (74.1%) n (%)"}, {"measurement": "ARRY-382-related AEs: ALT increased", "setting": "Total, N = 57", "result": "10 (17.5) n (%)"}, {"measurement": "ARRY-382-related AEs: AST increased", "setting": "Total, N = 57", "result": "15 (26.3) n (%)"}, {"measurement": "ARRY-382-related AEs: All AEs", "setting": "Total, N = 57", "result": "43 (75.4%) n (%) and 43 (75.4) n (%)"}, {"measurement": "ARRY-382-related AEs: Amylase increased", "setting": "Total, N = 57", "result": "6 (10.5) n (%)"}, {"measurement": "ARRY-382-related AEs: Blood CPK increased", "setting": "Total, N = 57", "result": "16 (28.1) n (%)"}, {"measurement": "ARRY-382-related AEs: Decreased appetite", "setting": "Total, N = 57", "result": "8 (14.0) n (%)"}, {"measurement": "ARRY-382-related AEs: Diarrhea", "setting": "Total, N = 57", "result": "9 (15.8) n (%)"}, {"measurement": "ARRY-382-related AEs: Fatigue", "setting": "Total, N = 57", "result": "18 (31.6) n (%)"}, {"measurement": "ARRY-382-related AEs: Nausea", "setting": "Total, N = 57", "result": "16 (28.1) n (%)"}, {"measurement": "ARRY-382-related AEs: Vomiting", "setting": "Total, N = 57", "result": "10 (17.5) n (%)"}, {"measurement": "Patients with ≥1 TEAE", "setting": "in each cohort", "result": "> 90", "unit": "%"}, {"measurement": "Patients with a Grade 4 AE", "setting": "overall", "result": "7 (12.3%) n (%)"}, {"measurement": "Patients with a grade 3 AE", "setting": "overall", "result": "33 (57.9%) n (%)"}, {"measurement": "Periorbital edema", "setting": "overall", "result": 7.0, "unit": "%"}, {"measurement": "Patients with a grade 5 AE", "setting": "overall, none related to study treatment", "result": "3 (5.3%) n (%)"}, {"measurement": "ARRY-382-related SAEs", "setting": "prOVCA", "result": 0.0, "unit": "%"}, {"measurement": "ARRY-382-related grade ≥3 AEs", "setting": "prOVCA", "result": 45.5, "unit": "%"}, {"measurement": "Dose reduction or interruption of ARRY-382 due to AEs", "setting": "prOVCA", "result": "7 (63.6%) n (%)"}, {"measurement": "Patients with ≥1 dose reduction or interruption of ARRY-382", "setting": "prOVCA", "result": "7 (63.6%) n (%)"}, {"measurement": "Permanent discontinuations due to AEs", "setting": "prOVCA", "result": "1 (9.1%) n (%)"}, {"measurement": "Treatment discontinuations due to AEs (primary reason)", "setting": "prOVCA", "result": "2 (18.2%) n (%)"}, {"measurement": "ARRY-382-related AEs: ALT increased", "setting": "prOVCA, N = 11", "result": "4 (36.4) n (%)"}, {"measurement": "ARRY-382-related AEs: AST increased", "setting": "prOVCA, N = 11", "result": "4 (36.4) n (%)"}, {"measurement": "ARRY-382-related AEs: All AEs", "setting": "prOVCA, N = 11", "result": "9 (81.8%) n (%) and 9 (81.8) n (%)"}, {"measurement": "ARRY-382-related AEs: Amylase increased", "setting": "prOVCA, N = 11", "result": "0 (0.0) n (%)"}, {"measurement": "ARRY-382-related AEs: Blood CPK increased", "setting": "prOVCA, N = 11", "result": "2 (18.2) n (%)"}, {"measurement": "ARRY-382-related AEs: Decreased appetite", "setting": "prOVCA, N = 11", "result": "0 (0.0) n (%)"}]}
